Measurements: ChEMBL document CHEMBL3769340, “Drug design, synthesis, in vitro and in silico evaluation of selective monoaminoxidase B inhibitors based on 3-acetyl-2-dichlorophenyl-5-aryl-2,3-dihydro-1,3,4-oxadiazole chemical scaffold” (Eur J Med Chem, 2016)

Columns and labels:
[1] = target: T1, Amine oxidase [flavin-containing] B (Homo sapiens, UniProt P27338); experiment: Inhibition of human recombinant MAO-B expressed in baculovirus infected BTI cells using p-tyramine as substrate at 100000 nM after 15 mins by Amplex Red-based fluorescence assay; details: 0.25 h; for inhibition (INH): bti, 100 µM
T1 sequence (P27338 whole entry): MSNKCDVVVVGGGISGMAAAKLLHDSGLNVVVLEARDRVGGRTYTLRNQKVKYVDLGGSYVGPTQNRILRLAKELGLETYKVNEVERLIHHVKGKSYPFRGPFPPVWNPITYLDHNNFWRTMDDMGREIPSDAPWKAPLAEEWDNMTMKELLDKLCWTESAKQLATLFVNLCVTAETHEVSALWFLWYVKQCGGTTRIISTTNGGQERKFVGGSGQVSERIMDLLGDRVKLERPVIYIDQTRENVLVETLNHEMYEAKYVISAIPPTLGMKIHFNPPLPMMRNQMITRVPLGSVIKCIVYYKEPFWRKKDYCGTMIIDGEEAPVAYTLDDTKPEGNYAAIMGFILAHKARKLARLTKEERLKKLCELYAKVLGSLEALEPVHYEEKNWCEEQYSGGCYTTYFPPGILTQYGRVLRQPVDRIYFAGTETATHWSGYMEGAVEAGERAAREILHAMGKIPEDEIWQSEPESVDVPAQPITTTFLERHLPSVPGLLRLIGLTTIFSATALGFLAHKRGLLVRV
Method in brief: (§1)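 Recombinant hMAO-A or hMAO-B, set to oxidize 165 pmol p-tyramine/min in controls, preincubated with compound for 15 min at 37 °C in the dark. Reaction started with Amplex Red, horseradish peroxidase (1 U/mL) and p-tyramine. Resorufin fluorescence read at 37 °C (ex 545, em 590 nm), with an enzyme-free buffer blank subtracted. Single highest concentration tested: 100000 nM, or 1×10⁶ nM.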

[2] = target: T2, Amine oxidase [flavin-containing] A (Homo sapiens, UniProt P21397); experiment: Inhibition of human recombinant MAO-A expressed in baculovirus infected BTI cells using p-tyramine as substrate at 100000 nM after 15 mins by Amplex Red-based fluorescence assay; details: 0.25 h, 100 µM; method in brief: as §1
T2 sequence (P21397 whole entry): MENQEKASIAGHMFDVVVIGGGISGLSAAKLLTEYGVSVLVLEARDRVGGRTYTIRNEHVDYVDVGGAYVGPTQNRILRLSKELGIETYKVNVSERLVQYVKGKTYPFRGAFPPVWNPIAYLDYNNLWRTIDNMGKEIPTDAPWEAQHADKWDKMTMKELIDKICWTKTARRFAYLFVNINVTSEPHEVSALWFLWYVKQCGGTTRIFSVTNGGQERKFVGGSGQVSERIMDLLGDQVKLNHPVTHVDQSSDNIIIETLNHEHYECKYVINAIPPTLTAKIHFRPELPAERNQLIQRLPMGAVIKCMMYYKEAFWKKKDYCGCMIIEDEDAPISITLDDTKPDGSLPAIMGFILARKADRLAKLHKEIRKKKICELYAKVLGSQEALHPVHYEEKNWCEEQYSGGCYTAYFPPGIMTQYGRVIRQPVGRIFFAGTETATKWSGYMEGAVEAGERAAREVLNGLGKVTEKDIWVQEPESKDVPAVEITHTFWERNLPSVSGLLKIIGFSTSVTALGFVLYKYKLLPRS

[3] = target: T1, Amine oxidase [flavin-containing] B; experiment: Inhibition of human recombinant MAO-B expressed in baculovirus infected BTI cells using p-tyramine as substrate after 15 mins by Amplex Red-based fluorescence assay; format: cell-based
[4] = target: T1, Amine oxidase [flavin-containing] B; experiment: Inhibition of human recombinant MAO-B expressed in baculovirus infected BTI cells using p-tyramine as substrate at 1x10'6 nM after 15 mins by Amplex Red-based fluorescence assay; details: 0.25 h; method in brief: as §1

SMILES	inhibition (INH) [2]	IC50 [3]	further results
CC(=O)N1N=C(c2ccccc2)OC1c1ccc(Cl)c(Cl)c1 (stereo not given)	Not Active	–	inhibition at 100 µM ([1]; BTI): 40%
CC(=O)N1N=C(c2ccccc2C)OC1c1ccc(Cl)c(Cl)c1 (stereo not given)	Not Active	2460 nM	–
O=C(NCCN1CCOCC1)c1ccc(Cl)cc1 [MOCLOBEMIDE]	–	–	inhibition (INH) [4]: Not Active
CC(=O)N1N=C(c2ccc(C#N)cc2)OC1c1ccc(Cl)c(Cl)c1 (stereo not given)	Not Active	–	inhibition (INH) [1]: Not Active
CC(=O)N1N=C(c2ccc([N+](=O)[O-])cc2)OC1c1ccc(Cl)c(Cl)c1 (racemic)	Not Active	9.46 nM	–
CC(=O)N1N=C(c2ccc([N+](=O)[O-])cc2)O[C@@H]1c1ccc(Cl)c(Cl)c1	–	7.61 nM	–
CC(=O)N1N=C(c2ccncc2)OC1c1ccc(Cl)c(Cl)c1 (stereo not given)	Not Active	69400 nM	–
CC(=O)N1N=C(c2ccc(Cl)cc2)O[C@H]1c1ccc(Cl)c(Cl)c1	–	–	inhibition (INH) [1]: Not Active
CC(=O)N1N=C(c2ccc(N(C)C)cc2)OC1c1ccc(Cl)c(Cl)c1 (stereo not given)	Not Active	–	inhibition (INH) [1]: Not Active
CC(=O)N1N=C(c2ccc(Br)cc2)OC1c1ccc(Cl)c(Cl)c1 (stereo not given)	Not Active	67.7 nM	–
CC(=O)N1N=C(c2ccc(Cl)cc2)OC1c1ccc(Cl)c(Cl)c1 (racemic)	Not Active	627 nM	–
CC(=O)N1N=C(c2ccc([N+](=O)[O-])cc2)O[C@H]1c1ccc(Cl)c(Cl)c1	–	523 nM	–
COc1ccc(C2=NN(C(C)=O)C(c3ccc(Cl)c(Cl)c3)O2)cc1 (stereo not given)	Not Active	218 nM	–
CC(=O)N1N=C(c2ccc(Cl)cc2)O[C@@H]1c1ccc(Cl)c(Cl)c1	–	204 nM	–
CC(=O)N1N=C(c2ccc(C)cc2)OC1c1ccc(Cl)c(Cl)c1 (stereo not given)	Not Active	19.3 nM	–
